Data reported in ChEMBL document CHEMBL1132196, “Synthesis, biochemical evaluation, and classical and three-dimensional quantitative structure-activity relationship studies of 7-substituted-1,2,3,4-tetrahydroisoquinolines and their relative affinities toward phenylethanolamine N-methyltransferase and the alpha2-adrenoceptor” (J Med Chem, 1999).

Key:
[1] = biological target: T1, Phenylethanolamine N-methyltransferase (Bos taurus, UniProt P10938); assay: In vitro inhibitory activity against bovine adrenal phenylethanolamine N-methyl-transferase (PNMT)
T1 sequence (P10938 whole entry): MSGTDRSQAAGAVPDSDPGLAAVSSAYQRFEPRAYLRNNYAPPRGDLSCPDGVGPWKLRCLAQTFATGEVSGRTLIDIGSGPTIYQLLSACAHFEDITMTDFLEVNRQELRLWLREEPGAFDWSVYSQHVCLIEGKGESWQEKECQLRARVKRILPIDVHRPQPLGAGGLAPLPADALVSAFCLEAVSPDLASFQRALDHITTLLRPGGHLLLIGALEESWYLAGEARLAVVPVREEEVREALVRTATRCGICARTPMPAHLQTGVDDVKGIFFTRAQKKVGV

Bos taurus = species: Bos taurus; assay: Binding selectivity against PNMT and alpha-2-adrenoceptors, measured as a ratio of respective in vitro Ki's.
[2] = biological target: T2, Adrenergic receptor alpha-2 (Rattus norvegicus, UniProt P22086+P19328+P22909); assay: In vitro inhibitory activity against Alpha-2 adrenergic receptor using [3H]clonidine as radioligand in male Sprague-Dawley rats; assay type: protein assay
T2 sequence (P22086 whole entry): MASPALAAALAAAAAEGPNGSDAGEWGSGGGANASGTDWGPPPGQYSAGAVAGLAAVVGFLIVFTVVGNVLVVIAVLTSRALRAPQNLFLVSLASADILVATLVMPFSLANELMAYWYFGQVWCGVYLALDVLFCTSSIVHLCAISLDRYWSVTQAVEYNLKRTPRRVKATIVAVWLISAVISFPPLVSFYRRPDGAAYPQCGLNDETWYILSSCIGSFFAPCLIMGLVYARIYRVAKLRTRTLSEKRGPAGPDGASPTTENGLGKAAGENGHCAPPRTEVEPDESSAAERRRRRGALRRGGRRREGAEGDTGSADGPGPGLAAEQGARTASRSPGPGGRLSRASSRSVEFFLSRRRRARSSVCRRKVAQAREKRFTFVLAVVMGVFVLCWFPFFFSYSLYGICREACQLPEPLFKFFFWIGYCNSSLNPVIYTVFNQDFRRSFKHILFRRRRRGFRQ
T2 sequence (P19328 whole entry): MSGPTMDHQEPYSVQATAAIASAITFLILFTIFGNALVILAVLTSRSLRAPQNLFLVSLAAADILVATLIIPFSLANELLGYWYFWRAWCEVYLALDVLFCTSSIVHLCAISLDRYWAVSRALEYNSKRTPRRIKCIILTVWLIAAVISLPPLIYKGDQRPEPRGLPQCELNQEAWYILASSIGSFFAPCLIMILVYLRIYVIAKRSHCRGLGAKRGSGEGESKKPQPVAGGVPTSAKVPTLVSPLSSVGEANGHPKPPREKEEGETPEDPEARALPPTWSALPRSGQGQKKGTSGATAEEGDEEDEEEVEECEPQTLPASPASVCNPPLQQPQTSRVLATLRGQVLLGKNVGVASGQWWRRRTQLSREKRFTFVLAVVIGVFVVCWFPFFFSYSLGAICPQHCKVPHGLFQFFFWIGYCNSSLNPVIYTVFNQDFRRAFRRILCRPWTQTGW
T2 sequence (P22909 whole entry): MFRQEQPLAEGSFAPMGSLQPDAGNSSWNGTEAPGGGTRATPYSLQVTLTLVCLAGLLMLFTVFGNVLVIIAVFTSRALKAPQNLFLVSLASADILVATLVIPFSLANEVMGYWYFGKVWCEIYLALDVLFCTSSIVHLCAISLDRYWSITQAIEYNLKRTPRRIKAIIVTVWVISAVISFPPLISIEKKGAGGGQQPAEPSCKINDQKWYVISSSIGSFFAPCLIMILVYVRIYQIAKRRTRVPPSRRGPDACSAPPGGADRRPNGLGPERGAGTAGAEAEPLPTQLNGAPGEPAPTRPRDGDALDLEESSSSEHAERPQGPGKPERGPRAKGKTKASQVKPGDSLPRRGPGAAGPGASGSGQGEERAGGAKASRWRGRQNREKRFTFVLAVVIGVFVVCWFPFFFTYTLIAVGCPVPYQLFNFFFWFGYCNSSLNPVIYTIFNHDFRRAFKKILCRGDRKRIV
Method in brief: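 Rat cerebral cortex (male Sprague–Dawley) homogenised in ice-cold 50 mM Tris/HCl pH 7.7, washed by three 50 000g spins, resuspended in 200 volumes. [3H]clonidine 4.0 nM final, 25 °C for 30 min, filtration, scintillation counting. Nonspecific binding with 2 μM phentolamine. Quadruplicate, five concentrations over 16-fold range. IC50 by log-probit; Ki = IC50/(1+[clonidine]/KD).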

[3] = biological target: T1, Phenylethanolamine N-methyltransferase; assay: In vitro inhibitory activity against bovine adrenal phenylethanolamine N-methyltransferase(PNMT)

| Structure (SMILES) | Ki [1] [µM] | Selectivity (Bos taurus) | Ki [2] [µM] | Ki [3] [µM] |
| --- | --- | --- | --- | --- |
| Nc1ccc2c(c1)CNCC2 | 27 | 0.11 | – | – |
| COc1ccc2c(c1)CNCC2 | 21 | 0.022 | – | – |
| NS(=O)(=O)c1ccc2c(c1)CNCC2 | – | 180 | – | – |
| N#Cc1ccc2c(c1)CNCC2 | 1.4 | 5.2 | – | – |
| O=C(O)c1ccc2c(c1)CNCC2 | 470 | 1 | – | – |
| CC(=O)Nc1ccc2c(c1)CNCC2 | 190 | 0.48 | 9.1 | – |
| CS(=O)(=O)N(c1ccc2c(c1)CNCC2)S(C)(=O)=O | ~4500 | 0.042 | – | – |
| O=S(=O)(c1ccccc1)c1ccc2c(c1)CNCC2 | 14 | 1.5 | 21 | – |
| Brc1ccc2c(c1)CNCC2 | – | – | – | 0.29 |
| O=C(c1ccccc1)c1ccc2c(c1)CNCC2 | 2.9 | 9.3 | – | – |
| O=S(=O)(c1ccc2c(c1)CNCC2)C(Cl)(Cl)Cl | – | – | – | 1.3 |
| Oc1ccc2c(c1)CNCC2 | – | 0.85 | – | – |
| CS(=O)(=O)NCc1ccc2c(c1)CNCC2 | – | 0.055 | – | – |
| O=C(c1ccc2c(c1)CNCC2)C(F)(F)F | 5.7 | 5.6 | – | – |
| CC(=O)c1ccc2c(c1)CNCC2 | 4.9 | 1.2 | – | – |
| C[S+]([O-])c1ccc2c(c1)CNCC2 (configuration not stated) | 45 | 1.1 | 51 | – |
| O=[N+]([O-])c1ccc2c(c1)CNCC2 | 0.41 | 10 | – | – |
| COC(=O)c1ccc2c(c1)CNCC2 | 6.7 | 0.68 | – | – |
| O=S(=O)(Nc1ccc(Cl)cc1)c1ccc2c(c1)CNCC2 | – | 2.4 | – | – |
| CS(=O)(=O)c1ccc2c(c1)CNCC2 | 1.3 | 120 | 160 | – |
| OCc1ccc2c(c1)CNCC2 | 11 | 0.21 | – | – |
| NC(=O)c1ccc2c(c1)CNCC2 | 64 | 0.36 | – | – |
| NCc1ccc2c(c1)CNCC2 | 1900 | 0.0063 | – | – |
| CS(=O)(=O)Nc1ccc2c(c1)CNCC2 | – | 0.23 | – | – |
| C=CCS(=O)(=O)c1ccc2c(c1)CNCC2 | 9.8 | 9.7 | – | – |
